Experimental data from article PMC11658390 (BMC Chemistry, 2024).

How the values were obtained:
[1] = tested on: C. albicans (ATCC SC5314); assay: Antifungal activity, broth microdilution MIC; format: cell-based
[2] = tested on: MCF-7 breast cancer cell line; assay: Anticancer screening, MTT assay; format: cell-based, human
Method in brief: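 MCF-7 cells were seeded at 10,000 cells/well and grown 24 h in DMEM with 10% FBS and 1% antibiotic at 37 °C, 5% CO2. They were then exposed for 24 h to a range of test compound concentrations prepared in incomplete medium. MTT was added at 250 µg/ml final for 2 h, the supernatant was removed, and formazan was dissolved in DMSO. Absorbance was read at 540 nm, in triplicate.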

DHFR = molecular target: T1, DHFR (Homo sapiens, UniProt P00374); assay: DHFR inhibition assay; format: biochemical; conditions: from IC50 values
T1 sequence (P00374 1-187): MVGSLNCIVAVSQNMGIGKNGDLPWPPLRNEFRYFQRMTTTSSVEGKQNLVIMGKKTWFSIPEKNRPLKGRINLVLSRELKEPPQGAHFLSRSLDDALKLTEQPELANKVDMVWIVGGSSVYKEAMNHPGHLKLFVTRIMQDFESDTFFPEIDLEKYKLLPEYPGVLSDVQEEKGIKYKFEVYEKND

Compound	Inhibitory activity against fungal strain C. albicans, in words [1]	Anticancer activity against MCF-7, in words [2]	DHFR inhibitory potency relative to methotrexate (DHFR)
CC1CCC(C(C)C)C(OC(=O)C=Cc2ccc(O)c(O)c2)C1 (stereo not drawn) [CE3, 2-isopropyl-5-methylcyclohexyl 3-(3,4-dihydroxyphenyl)acrylate]	moderate action	moderate anticancer activity	–
CC(C)NCC(COc1cccc2ccccc12)OC(=O)C=Cc1ccc(O)c(O)c1 (stereo not drawn) [CE11, 1-(isopropylamino)−3-(naphthalen-1-yloxy)propan-2-yl 3-(3,4-dihydroxyphenyl)acrylate]	–	–	approximately four times more effective than methotrexate
O=C(C=Cc1ccc(O)c(O)c1)OCCc1ccccc1 [CE12, Phenethyl 3-(3,4-dihydroxyphenyl)acrylate]	moderate action	–	–
Nc1ccccc1OC(=O)C=Cc1ccc(O)c(O)c1 [CE17, 2-aminophenyl 3-(3,4-dihydroxyphenyl)acrylate]	moderate action	moderate anticancer activity	–
